ChEMBL document CHEMBL4834436, “Discovery of the S1P2 Antagonist GLPG2938 (1-[2-Ethoxy-6-(trifluoromethyl)-4-pyridyl]-3-[[5-methyl-6-[1-methyl-3-(trifluoromethyl)pyrazol-4-yl]pyridazin-3-yl]methyl]urea), a Preclinical Candidate for the Treatment of Idiopathic Pulmonary Fibrosis” (J Med Chem, 2021)
Values after ≈ are worked out from the molar mass of the structure shown. Active and inactive are the calls of the source. The rule behind the calls is not given here.

Assays:
[1] = target: T1, Sphingosine 1-phosphate receptor 2 (Homo sapiens, UniProt O95136); test: Antagonist activity at recombinant human S1P2 receptor expressed in CHO cells assessed as EC80 S1P-induced activation incubated for 4 hrs in presence of [35S]GTPgammaS by Topcount reader; type: functional, cell-based
How it was run: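 Membranes from stable lines overexpressing recombinant human S1P2, preincubated with PVT-WGA SPA beads, mixed with compound serial dilutions, [35S]GTPγS and S1P at EC80. Incubated 4 h at room temperature, centrifuged, scintillation counted. Antagonist mode; IC50 as geometric mean of ≥2 runs.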

[2] = target: T1, Sphingosine 1-phosphate receptor 2; test: Agonist activity at human S1P2 receptor expressed in CHO cells assessed as calcium flux measured for 3 mins by fluorescence assay; type: functional, cell-based; conditions: read-out: IC50 (the source's name)
How it was run: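 CHO cells stably overexpressing human S1P2, seeded overnight at 37 °C/5% CO2, washed and starved 1 h in F-12 with 0.1% fatty-acid-free BSA, loaded with Fluo 8 dye with 5 mM probenecid. Compound added, fluorescence read 3 min; max/baseline ratio normalized to vehicle and S1P EC100. 10-point 1/3 dilutions from 23.3 μM final; EC50 derived; geometric mean of ≥2 runs.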

[3] = target: T1, Sphingosine 1-phosphate receptor 2; test: Antagonist activity at human S1P2 receptor expressed in CHO cells assessed as EC80 S1P-induced calcium flux measured for 3 mins by fluorescence assay; type: functional, cell-based
How it was run: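 Same dye-loaded, starved human S1P2-CHO cells; after agonist readout, 15 min at 37 °C, then stimulated with S1P at EC80, fluorescence read 3 min. Max/baseline ratio normalized to vehicle and S1P EC80. 10-point 1/3 dilutions from 20 μM final; IC50 derived; geometric mean of ≥2 runs.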

[4] = target: T1, Sphingosine 1-phosphate receptor 2; test: Displacement of radio labeled-SIP from human recombinant S1P2 receptor expressed in CHO cell membranes […] by radioligand based competition binding assay; parameters: species or system Membrane
[5] = Volume of distribution at steady state in Sprague-Dawley rat at 1 mg/kg, iv measured up to 24 hrs by LC-MS/MS analysis; type: ADME, organism-based; conditions: in vivo, read-out: Vdss
How it was run: (§1)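 Male Sprague-Dawley rats (6–8 weeks), n = 3 per route; iv bolus 1 mg/kg in PEG200/water 60/40; gavage 5 or 10 mg/kg in PEG400/MC 0.5% after ≥12 h fast. Li-heparin plasma sampled to 24 h, LC-MS/MS, noncompartmental analysis. Plasma protein binding: 5 μM compound, 4 h incubation.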

[6] = Oral bioavailability in Sprague-Dawley rat at 10 mg/kg measured up to 24 hrs by LC-MS/MS analysis; type: ADME, organism-based; conditions: in vivo; how it was run: as §1
[7] = Plasma protein binding beagle dog plasma at 5 uM incubated for 4 hrs; type: ADME, cell-free, Canis lupus familiaris; conditions: read-out: PPB (converted)
How it was run: (§2)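 Non-naive male Beagle dogs (n = 3) given 1 mg/kg iv as 10 min infusion; after 3-day washout, oral gavage 5 or 1 mg/kg in PEG400/MC 0.5% or MC 0.5% after ≥12 h fast. Jugular or cephalic blood into lithium heparin to 24 h; plasma analysed. Plasma protein binding: 5 μM compound, 4 h incubation.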

[8] = system: Mus musculus; test: Antifibrotic activity against intranasal bleomycin-induced C57BL/6 mouse lung fibrosis model assessed as reduction in Ashcroft score at 3 to 30 mg/kg, po twice daily for 14 days; type: functional, organism-based; conditions: dose 3-30 mg/kg, time 14.0 day
How it was run: (§3)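 Male C57BL/6 mice (7–8 weeks on arrival, one week acclimation) given bleomycin intranasally; prophylactic oral dosing twice daily for 14 days. Lungs scored histologically by Matsuse-modified Ashcroft score; 14–15 mice per group; Mann–Whitney vs bleomycin/vehicle.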

[9] = Plasma protein binding CD1 mouse plasma at 5 uM incubated for 4 hrs; type: ADME, cell-free; conditions: read-out: PPB (converted)
How it was run: (§4)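 Male CD1 mice, composite design, n = 6 per route; iv 1 mg/kg in PEG200/water 60/40, oral gavage 5 mg/kg in Tween 80/MC 0.5% or PEG400/MC 0.5% after ≥12 h fast. Li-heparin blood sampled to 24 h, plasma by LC-MS/MS; noncompartmental analysis. Plasma protein binding: 5 μM compound, 4 h incubation.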

[10] = target: T1, Sphingosine 1-phosphate receptor 2; test: Antagonist activity at recombinant human S1P2 receptor in HFL1 cells assessed as inhibition of EC80 S1P-induced IL8 release measured as unbound concentration incubated for 16 to 24 hrs in presence of 2% HSA by ELISA; type: functional, cell-based; conditions: filed as antagonist, time 16-24 hrs
How it was run: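 IL8 IC50 from the 2% HSA condition converted to free IC50 = IC50 × fu,medium, where fu,medium is estimated from human plasma protein binding fraction unbound and the serum percentage used in the assay.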

[11] = Clearance in beagle dog at 1 mg/kg, iv measured up to 24 hrs by LC-MS/MS analysis; type: ADME, organism-based, Canis lupus familiaris; conditions: in vivo; how it was run: as §2
[12] = Volume of distribution at steady state in CD1 mouse at 1 mg/kg, iv measured up to 24 hrs by LC-MS/MS analysis; type: ADME, organism-based; conditions: in vivo, read-out: Vdss; how it was run: as §4
[13] = Thermodynamic solubility in FaSSGF at pH 1.6; type: physicochemical; conditions: read-out: Therm_solubility
[14] = Intrinsic clearance unbound in human liver microsomes at 1 uM […] by LC-MS/MS analysis; type: ADME, Microsome
[15] = Clearance in Sprague-Dawley rat at 1 mg/kg, iv measured up to 24 hrs by LC-MS/MS analysis; type: ADME, organism-based; conditions: in vivo; how it was run: as §1
[16] = Half life in Sprague-Dawley rat at 1 mg/kg, iv measured up to 24 hrs by LC-MS/MS analysis; type: ADME, organism-based; conditions: in vivo; how it was run: as §1
[17] = Oral bioavailability in beagle dog at 1 mg/kg measured up to 24 hrs by LC-MS/MS analysis; type: ADME, organism-based, Canis lupus familiaris; conditions: in vivo; how it was run: as §2
[18] = Plasma protein binding Sprague-Dawley rat plasma at 5 uM incubated for 4 hrs; type: ADME, cell-free; conditions: read-out: PPB (converted); how it was run: as §1
[19] = Volume of distribution at steady state in beagle dog at 1 mg/kg, iv measured up to 24 hrs by LC-MS/MS analysis; type: ADME, organism-based, Canis lupus familiaris; conditions: in vivo, read-out: Vdss; how it was run: as §2
[20] = Half life in CD1 mouse at 1 mg/kg, iv measured up to 24 hrs by LC-MS/MS analysis; type: ADME, organism-based; conditions: in vivo; how it was run: as §4
[21] = Intrinsic clearance unbound in mouse liver microsomes at 1 uM […] by LC-MS/MS analysis; type: ADME, Microsome
[22] = Clearance in CD1 mouse at 1 mg/kg, iv measured up to 24 hrs by LC-MS/MS analysis; type: ADME, organism-based; conditions: in vivo; how it was run: as §4
[23] = Half life in beagle dog at 1 mg/kg, iv measured up to 24 hrs by LC-MS/MS analysis; type: ADME, organism-based, Canis lupus familiaris; conditions: in vivo; how it was run: as §2
[24] = target: T1, Sphingosine 1-phosphate receptor 2; test: Antagonist activity at recombinant human S1P2 receptor in HFL1 cells assessed as inhibition of EC80 S1P-induced IL8 release incubated for 16 to 24 hrs in presence of 2% HSA by ELISA; type: functional, cell-based
How it was run: (§5)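 HFL-1 lung fibroblasts seeded in 96- or 384-well plates, then medium replaced by starvation medium with 1% heat-inactivated FBS, ±1.95% HSA (2% HSA condition), 16–24 h. 10-point 1/3 dilutions, 30 μM top final, 1 h, then S1P at EC80 (without HSA: 1 μM 96-well or 0.5 μM 384-well; with HSA: 5 or 2 μM).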

[25] = target: T1, Sphingosine 1-phosphate receptor 2; test: Antagonist activity at recombinant human S1P2 receptor in HFL1 cells assessed as inhibition of EC80 S1P-induced IL8 release incubated for 16 to 24 hrs in absence of HSA by ELISA; type: functional, cell-based; how it was run: as §5
[26] = Thermodynamic solubility in FaSSIF; type: physicochemical; conditions: read-out: Therm_solubility
[27] = Oral bioavailability in CD1 mouse at 5 mg/kg measured up to 24 hrs by LC-MS/MS analysis; type: ADME, organism-based; conditions: in vivo; how it was run: as §4
[28] = target: CYP2C9 (Homo sapiens, UniProt P11712); test: Inhibition of recombinant CYP2C9 (unknown origin) at 10 uM; type: ADME
[29] = target: CYP3A4 (Homo sapiens, UniProt P08684); test: Inhibition of recombinant CYP3A4 (unknown origin) at 10 uM; type: ADME
[30] = target: CYP2C19 (Homo sapiens, UniProt P33261); test: Inhibition of recombinant CYP2C19 (unknown origin) at 10 uM; type: ADME
[31] = system: Mus musculus; test: Antifibrotic activity against intranasal bleomycin-induced C57BL/6 mouse lung fibrosis model assessed as reduction in Ashcroft score at 50 mg/kg, po twice daily for 14 days; type: functional, organism-based; conditions: time 14.0 day; how it was run: as §3
[32] = Oral bioavailability in Sprague-Dawley rat at 5 mg/kg measured up to 24 hrs by LC-MS/MS analysis; type: ADME, organism-based; conditions: in vivo; how it was run: as §1
[33] = Oral bioavailability in beagle dog at 5 mg/kg measured up to 24 hrs by LC-MS/MS analysis; type: ADME, organism-based, Canis lupus familiaris; conditions: in vivo; how it was run: as §2

T1 sequence (O95136 whole entry): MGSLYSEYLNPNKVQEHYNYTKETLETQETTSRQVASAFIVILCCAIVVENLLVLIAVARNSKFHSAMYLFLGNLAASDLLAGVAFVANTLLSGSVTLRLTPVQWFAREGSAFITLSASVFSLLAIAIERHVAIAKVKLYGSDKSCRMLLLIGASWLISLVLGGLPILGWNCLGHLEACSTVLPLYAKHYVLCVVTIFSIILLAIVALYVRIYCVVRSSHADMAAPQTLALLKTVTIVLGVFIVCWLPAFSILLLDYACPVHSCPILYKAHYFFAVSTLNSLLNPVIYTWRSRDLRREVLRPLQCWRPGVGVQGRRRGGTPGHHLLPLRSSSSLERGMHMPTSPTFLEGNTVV
Sequence of CYP3A4 (P08684 whole entry): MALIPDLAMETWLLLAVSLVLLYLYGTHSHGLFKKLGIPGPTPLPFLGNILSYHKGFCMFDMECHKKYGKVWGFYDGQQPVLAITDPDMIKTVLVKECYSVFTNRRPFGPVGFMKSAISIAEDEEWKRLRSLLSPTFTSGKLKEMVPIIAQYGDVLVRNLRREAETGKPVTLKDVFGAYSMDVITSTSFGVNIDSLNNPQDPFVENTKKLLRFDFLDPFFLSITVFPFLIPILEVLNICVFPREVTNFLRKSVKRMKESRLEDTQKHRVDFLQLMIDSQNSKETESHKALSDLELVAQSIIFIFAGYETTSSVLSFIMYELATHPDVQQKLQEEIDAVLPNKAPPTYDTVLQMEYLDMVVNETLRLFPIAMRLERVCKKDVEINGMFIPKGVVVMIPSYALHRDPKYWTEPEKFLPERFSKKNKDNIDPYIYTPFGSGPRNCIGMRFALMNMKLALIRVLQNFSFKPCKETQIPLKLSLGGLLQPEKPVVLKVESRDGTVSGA
Sequence of CYP2C9 (P11712 whole entry): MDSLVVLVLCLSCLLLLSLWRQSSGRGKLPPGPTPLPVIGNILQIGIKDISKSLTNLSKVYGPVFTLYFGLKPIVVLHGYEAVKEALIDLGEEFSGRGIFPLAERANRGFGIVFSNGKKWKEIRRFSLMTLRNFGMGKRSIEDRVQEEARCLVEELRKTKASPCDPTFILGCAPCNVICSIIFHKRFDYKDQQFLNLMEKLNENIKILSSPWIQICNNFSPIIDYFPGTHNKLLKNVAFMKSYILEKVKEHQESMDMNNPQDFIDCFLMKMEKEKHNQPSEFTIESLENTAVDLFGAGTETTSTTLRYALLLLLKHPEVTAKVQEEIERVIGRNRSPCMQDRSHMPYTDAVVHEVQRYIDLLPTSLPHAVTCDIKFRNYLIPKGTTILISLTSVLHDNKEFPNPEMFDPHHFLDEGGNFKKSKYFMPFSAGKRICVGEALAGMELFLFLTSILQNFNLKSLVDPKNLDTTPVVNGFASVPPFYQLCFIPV
Sequence of CYP2C19 (P33261 whole entry): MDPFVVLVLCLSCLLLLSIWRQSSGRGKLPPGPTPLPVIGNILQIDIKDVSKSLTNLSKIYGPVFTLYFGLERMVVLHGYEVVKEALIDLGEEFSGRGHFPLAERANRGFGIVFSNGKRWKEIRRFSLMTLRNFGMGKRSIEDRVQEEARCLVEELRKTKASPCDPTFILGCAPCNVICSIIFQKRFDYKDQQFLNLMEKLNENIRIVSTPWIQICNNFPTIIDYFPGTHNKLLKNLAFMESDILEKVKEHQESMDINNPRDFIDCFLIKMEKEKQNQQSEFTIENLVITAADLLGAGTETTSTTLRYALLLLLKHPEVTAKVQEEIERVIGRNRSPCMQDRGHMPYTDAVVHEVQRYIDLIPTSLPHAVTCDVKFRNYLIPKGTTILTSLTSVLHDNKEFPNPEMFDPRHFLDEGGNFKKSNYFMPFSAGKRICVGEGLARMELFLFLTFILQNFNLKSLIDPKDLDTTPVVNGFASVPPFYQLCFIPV

## Cc1cc(NNC(=O)Nc2cc(Cl)nc(Cl)c2)ncc1-c1cn(C)nc1C
[1]
  IC50: 800 nM
[2]
  EC50: > 23000 nM
[3]
  IC50: > 1400 nM
[4]
  IC50: 190 nM

## Cc1cc(NNC(=O)Nc2cc(Cl)nc(Cl)c2)ncc1-c1cnn(C)c1
[1]
  IC50: 3400 nM
[2]
  EC50: > 23000 nM
[3]
  IC50: 2600 nM
[4]
  IC50: 1200 nM

## CCOc1nc(C)cc(NC(=O)NCc2cc(C)c(-c3cn(C)nc3C(F)(F)F)nn2)c1C
[5]
  Vd: 0.54 L/kg
[6]
  bioavailability: 84%
[1]
  IC50: 16000 nM
[7]
  fraction unbound at 4 h, 5 µM: 0.022
[8]
  Activity: Active
[9]
  fraction unbound at 4 h, 5 µM: 0.014
[3]
  IC50: 4500 nM
[10]
  fIC50: 1.3 nM
[11]
  clearance: 11 mL/min/kg
[12]
  Vd: 0.47 L/kg
[13]
  solubility thermodynamic: 505 µg/mL (≈ 1090 µM)
[14]
  CL free: 36.7 mL/min/kg
[15]
  clearance: 6.17 mL/min/kg
[16]
  half-life: 1 h
[17]
  bioavailability: 39%
[18]
  fraction unbound at 4 h, 5 µM: 0.004
[19]
  Vd: 1.5 L/kg
[20]
  half-life: 0.45 h
[21]
  CL free: 283 mL/min/kg
[22]
  clearance: 12.2 mL/min/kg
[23]
  half-life: 1.6 h
[24]
  IC50: 49 nM
[25]
  IC50: 16 nM
[26]
  solubility thermodynamic: 15 µg/mL (≈ 32.4 µM)
[27]
  bioavailability: 29%

## CCOc1cc(NC(=O)NCc2cc(C)c(-c3cn(C)nc3C(F)(F)F)cn2)cc(Cl)n1
[1]
  IC50: 22000 nM
[3]
  IC50: 11 nM
[14]
  CL free: 150 mL/min/kg
[28]
  inhibition at 10 µM: 83%
[29]
  inhibition at 10 µM: 83%
[30]
  inhibition at 10 µM: 100%
[21]
  CL free: 450 mL/min/kg
[25]
  IC50: 22 nM

## Cc1ccc(=O)n(-c2ccccc2)c1
[31]
  Activity: Active

## CCOc1cc(NC(=O)NCc2cc(C)c(-c3cn(C)nc3C(F)(F)F)nn2)cc(Cl)n1
[5]
  Vd: 0.38 L/kg
[1]
  IC50: 20000 nM
[7]
  fraction unbound at 4 h, 5 µM: 0.016
[9]
  fraction unbound at 4 h, 5 µM: 0.002
[3]
  IC50: 7700 nM
[10]
  fIC50: 1 nM
[11]
  clearance: 7.83 mL/min/kg
[12]
  Vd: 0.49 L/kg
[32]
  bioavailability: 10%
[13]
  solubility thermodynamic: 5 µg/mL (≈ 10.6 µM)
[14]
  CL free: < 43.3 mL/min/kg
[15]
  clearance: 4.17 mL/min/kg
[28]
  inhibition at 10 µM: 58%
[16]
  half-life: 1.1 h
[18]
  fraction unbound at 4 h, 5 µM: 0.001
[19]
  Vd: 2.1 L/kg
[20]
  half-life: 0.55 h
[29]
  inhibition at 10 µM: 23%
[30]
  inhibition at 10 µM: 61%
[21]
  CL free: < 383 mL/min/kg
[22]
  clearance: 10.3 mL/min/kg
[23]
  half-life: 3.1 h
[33]
  bioavailability: 30%
[24]
  IC50: 45 nM
[25]
  IC50: 20 nM
[26]
  solubility thermodynamic: 36 µg/mL (≈ 76.6 µM)
[27]
  bioavailability: 20%

## CCOC(=O)c1cc(C)cc(NNC(=O)Nc2cc(Cl)nc(Cl)c2)n1
[1]
  IC50: 2100 nM
[2]
  EC50: > 23000 nM
[3]
  IC50: 760 nM
[4]
  IC50: 300 nM

## Cc1cc(CNC(=O)Nc2cc(OCCO)nc(C(F)(F)F)c2)nnc1-c1cn(C)nc1C(F)(F)F
[1]
  IC50: 704000 nM
[3]
  IC50: 348000 nM
[10]
  fIC50: 87 nM
[14]
  CL free: < 23.3 mL/min/kg
[21]
  CL free: 102 mL/min/kg
[24]
  IC50: 810 nM
[25]
  IC50: 704 nM
